Values after ≈ are worked out from the molar mass of the structure shown.

The test system of experiment [1] is Escherichia coli. Kind of experiment: In vitro antibacterial MIC determination. Type of experiment: cell-based. An outline of the steps: (§1)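 Bacteria grown on nutrient agar, subcultured to log phase in nutrient broth, then diluted in sterile saline to about 10^5–10^6 CFU mL−1. Test compounds diluted in acetone, DMSO or diethyl ether (ether preferred). Saturated disks placed on spread-plated inoculum and incubated at 37 °C for 24 h. MIC determined across different compound concentrations, with streptomycin as standard.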

Experiment [2] concerns the target T1, COX-2 (Ovis aries, UniProt P79208).
T1 sequence (P79208 17-603): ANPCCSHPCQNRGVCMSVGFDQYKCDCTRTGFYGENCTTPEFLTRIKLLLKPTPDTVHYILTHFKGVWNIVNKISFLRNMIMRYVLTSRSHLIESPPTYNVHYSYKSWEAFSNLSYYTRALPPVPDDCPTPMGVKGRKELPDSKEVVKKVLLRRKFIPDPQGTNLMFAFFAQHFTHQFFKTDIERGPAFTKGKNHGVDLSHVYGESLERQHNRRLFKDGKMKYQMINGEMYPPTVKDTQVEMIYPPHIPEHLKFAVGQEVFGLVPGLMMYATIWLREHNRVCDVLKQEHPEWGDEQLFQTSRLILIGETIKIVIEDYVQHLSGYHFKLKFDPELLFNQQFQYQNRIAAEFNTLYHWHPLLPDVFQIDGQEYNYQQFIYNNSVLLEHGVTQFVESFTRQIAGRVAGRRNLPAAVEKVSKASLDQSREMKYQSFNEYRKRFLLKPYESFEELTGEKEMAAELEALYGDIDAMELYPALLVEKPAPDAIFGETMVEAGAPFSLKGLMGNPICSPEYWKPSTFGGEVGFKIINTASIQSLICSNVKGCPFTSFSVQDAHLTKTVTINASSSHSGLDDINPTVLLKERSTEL
Kind of experiment: Colorimetric COX. The format is biochemical, ovine. To be noted: read-out: % inhibition of COX, COX-2.

The subject of experiment [3] is carrageenan-induced paw edema. Put plainly: Carrageenan induced hind paw edema assay. The format is in vivo. To be noted: rat, 100 mg kg^−1 p.o., mean ± SEM. The gist of the method: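 Rats, six per group, acclimatized one week (25 ± 2 °C, 12 h light/dark, standard pellets, water ad libitum). […] Paw volume measured by plethysmometer displacement to the lateral malleolus at 1, 3 and 6 h. Mean ± SEM.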
(In general: In the carrageenan paw model, swelling and tenderness develop within hours.)

The subject of experiment [4] is RAW 264.7 cells. Kind of experiment: MTT assay, LPS-induced inflammation in RAW 264.7. Type of experiment: cell-based, murine. To be noted: RAW 264.7, pre-treatment 100 μM and 200 μM, then LPS; Fig. 4. An outline of the steps:
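Mouse RAW 264.7 macrophages kept in high-glucose DMEM with 10% heat-inactivated FBS and 1% penicillin–streptomycin at 37 °C, 5% CO2. Cells seeded at 5 × 10^5 cells per mL, pretreated 1 h with test compound (100 or 200 μM), then stimulated with […] for 24 h. Medium replaced; 0.5 mg mL−1 MTT for 3 h; formazan dissolved in DMSO; OD read at 540 nm. Percent inflammation derived by subtracting percent viability relative to control.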
On the technique in general: Tetrazolium dyes change colour on reduction, which living cells bring about.

Experiment [5] concerns RAW 264.7 cells. Kind of experiment: Nitrite. The format is cell-based, murine. To be noted: RAW 264.7, 100 μM and 200 μM pre-treatment; Fig. 5. The gist of the method:
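RAW 264.7 cells (1 × 10^6) seeded in flasks and left to adhere overnight. Pretreated 1 h with test compound (100 or 200 μM), then 100 μM LPS for 24 h at 37 °C, 5% CO2. Supernatant mixed with an equal volume of Griess reagent (0.1% naphthylethylenediamine and 1% sulfanilamide, 1:1, in 5% phosphoric acid) for 10 min in the dark at room temperature; A540 read. Nitrite quantified from a NaNO2 standard curve (0.1–6.25 μM), expressed as μmol NO2−/mg protein. Triplicates.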

The subject of experiment [6] is Bacillus subtillis. Kind of experiment: In vitro antibacterial MIC determination. Type of experiment: cell-based. The gist of the method:
as §1

Experiment [7] deals with T2, COX-1 (Ovis aries, UniProt P05979).
T2 sequence (P05979 25-600): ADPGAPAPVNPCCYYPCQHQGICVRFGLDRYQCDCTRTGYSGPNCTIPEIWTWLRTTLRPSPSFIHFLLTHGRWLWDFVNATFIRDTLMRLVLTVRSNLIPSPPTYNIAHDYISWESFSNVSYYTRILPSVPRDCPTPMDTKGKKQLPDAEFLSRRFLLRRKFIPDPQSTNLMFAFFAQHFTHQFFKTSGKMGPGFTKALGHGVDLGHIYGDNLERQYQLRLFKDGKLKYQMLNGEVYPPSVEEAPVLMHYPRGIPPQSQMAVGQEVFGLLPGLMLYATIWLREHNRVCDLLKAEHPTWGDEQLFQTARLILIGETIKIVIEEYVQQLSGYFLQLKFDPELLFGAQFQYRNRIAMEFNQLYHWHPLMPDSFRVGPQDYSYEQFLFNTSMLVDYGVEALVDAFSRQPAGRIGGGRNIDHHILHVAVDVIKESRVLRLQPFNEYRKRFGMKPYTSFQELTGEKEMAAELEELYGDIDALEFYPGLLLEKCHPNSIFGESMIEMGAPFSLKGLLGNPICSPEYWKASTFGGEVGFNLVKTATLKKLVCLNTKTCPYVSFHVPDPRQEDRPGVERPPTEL
Kind of experiment: Colorimetric COX. Type of experiment: biochemical, ovine. To be noted: read-out: % inhibition of COX, COX-1.

Experiment [8] deals with Pseudomonas aeruginosa. Put plainly: In vitro antibacterial MIC determination. The format is cell-based. An outline of the steps: as §1
Experiment [9] concerns cotton pellet induced granuloma. Kind of experiment: Cotton pellets induced granuloma assay. Type of experiment: in vivo. The settings on record: rat, 100 mg kg^−1 p.o. for 8 d, mean ± SEM. The gist of the method:
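Two sterile 10 mg cotton pellets implanted ventrally in rats, six per group. […] On day 9 rats were killed under excess ether. Pellets were freed of tissue and weighed wet, then dried at 55 °C for 6 h or to constant weight. Granuloma equals dry weight minus cotton weight. Mean ± SEM.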

Experiment [10] deals with Aspergillus niger. Kind of experiment: In vitro antifungal MIC, poison plate technique. Type of experiment: cell-based.
Experiment [11] concerns Rhizopus arrhizus. Put plainly: In vitro antifungal MIC, poison plate technique. The format is cell-based.
Experiment [12] concerns Aspergillus flavus. Put plainly: In vitro antifungal MIC, poison plate technique. The format is cell-based.
Experiment [13] deals with Staphylococcus aureus. Put plainly: In vitro antibacterial MIC determination. The format is cell-based. An outline of the steps:
as §1

The MIC is the least concentration at which growth counts as inhibited. What is called inhibition is the relative decrease from the control value, in per cent. For the compound `O=S(=O)(NC[C@@H](O)[C@@H]1CCc2cc(F)ccc2O1)c1ccc(Br)cc1` [Compound 8b, 4-Bromo-N-((R)-2-((S)-6-fluorochroman-2-yl)-2-hydroxyethyl)benzenesulfonamide], the MIC is 12.7 ± 0.87 mg/L (≈ 29.5 µM) in experiment [1]; 15.08 ± 0.08 mg/L (≈ 35 µM) in experiment [6]; 22.4 ± 0.4 mg/L (≈ 52.1 µM) in experiment [8]; 20.4 ± 0.87 mg/L (≈ 47.4 µM) in [10]; 20.2 ± 0.65 mg/L (≈ 47 µM) in experiment [11]; 17.81 ± 0.16 mg/L (≈ 41.4 µM) in experiment [12]. Further, the MIC in [13] was found to be 17.9 ± 0.61 mg/L (≈ 41.6 µM). The results for the inhibition at 100 µM in experiment [2] and in [7] were 34.4 ± 0.66% and 46.1 ± 0.22%, respectively. Moreover, the inhibition at 200 µM in experiment [2] turned out to be 60.04 ± 0.24%; in [7], 68.78 ± 0.43%. The Paw volume was determined as 0.52 ± 0.18 mL in [3] (1 h after carrageenan), 0.80 ± 0.38 mL in experiment [3] (3 h after carrageenan) and 1.06 ± 0.27 mL in experiment [3] (6 h after carrageenan). In experiment [4], the “anti-inflammatory activity against LPS induced cell death / inflammation (MTT)” value was “strong anti-inflammatory activity”. For the same compound, in experiment [5], the “inhibition of LPS-induced NO production” value is reported as “strong inhibition”. Moreover, the “Weight, Dry (cotton pellet)” value in experiment [9] was determined as 84.10 ± 1.67 mg. In addition, the “Weight, Wet (cotton pellet)” value in experiment [9] is 182.50 ± 1.77 mg.

Take `O=S(=O)(NC[C@@H](O)[C@@H]1CCc2cc(F)ccc2O1)c1cccs1` [Compound 8c, N-((R)-2-((S)-6-Fluorochroman-2-yl)-2-hydroxyethyl)thiophene-2-sulfonamide]: the MIC in [1] is 17.1 ± 0.47 mg/L (≈ 47.9 µM); in experiment [6], 21.6 ± 0.44 mg/L (≈ 60.4 µM); in experiment [8], 22.2 ± 0.63 mg/L (≈ 62.1 µM); in [10], 18.1 ± 0.46 mg/L (≈ 50.6 µM); in [11] it was 22.2 ± 0.83 mg/L (≈ 62.2 µM); in experiment [12] it was 16.7 ± 0.7 mg/L (≈ 46.8 µM). Besides, the MIC in experiment [13] was found to be 19.7 ± 0.62 mg/L (≈ 55 µM). Further, the inhibition at 100 µM in [2] worked out at 40.4 ± 0.1%; in [7], 51.1 ± 0.62%. Further, the inhibition at 200 µM was found to be 61.2 ± 0.72% in experiment [2] and 70.07 ± 0.7% in [7]. Besides, the Paw volume in [3] (1 h after carrageenan) turned out to be 0.60 ± 0.64 mL; in experiment [3] (3 h after carrageenan), 0.88 ± 0.31 mL; in [3] (6 h after carrageenan) it was 1.11 ± 0.13 mL. For the same compound, in experiment [4], the “anti-inflammatory activity against LPS induced cell death / inflammation (MTT)” value is on record as “strong anti-inflammatory activity”. Further, the “inhibition of LPS-induced NO production” value in experiment [5] is given as “strong inhibition”. Further, the “Weight, Dry (cotton pellet)” value in experiment [9] amounted to 91.30 ± 1.72 mg. The “Weight, Wet (cotton pellet)” value in experiment [9] worked out at 148.62 ± 1.85 mg.

Take `O=S(=O)(NC[C@@H](O)[C@@H]1CCc2cc(F)ccc2O1)c1ccc(F)cc1F` [Compound 8f, N-((R)-2-((S)-6-Fluorochroman-2-yl)-2-hydroxyethyl)-2,4-difluorobenzenesulfonamide]: the MIC in [1] was found to be 24.1 ± 1.02 mg/L (≈ 62.1 µM); in experiment [6], 16.2 ± 0.94 mg/L (≈ 41.9 µM); in experiment [8], 26.8 ± 0.55 mg/L (≈ 69.3 µM); in experiment [10], 15.7 ± 0.69 mg/L (≈ 40.4 µM); in experiment [11], 19 ± 0.2 mg/L (≈ 49.2 µM); in experiment [12] it was 16.2 ± 0.82 mg/L (≈ 41.8 µM). In experiment [13], this compound gave an MIC of 19.9 ± 0.66 mg/L (≈ 51.3 µM). In addition, the inhibition at 100 µM is 28.7 ± 0.07% in [2] and 33.9 ± 1.06% in experiment [7]. The figures for the inhibition at 200 µM in [2] and in experiment [7] were 52.1 ± 0.78% and 73.85 ± 0.54%, respectively. The figures for the Paw volume in experiment [3] (1 h after carrageenan), in [3] (3 h after carrageenan) and in experiment [3] (6 h after carrageenan) were 0.62 ± 0.10 mL, 0.86 ± 0.32 mL and 1.10 ± 0.13 mL, respectively. The “anti-inflammatory activity against LPS induced cell death / inflammation (MTT)” value in [4] was “strong anti-inflammatory activity”. Besides, the “inhibition of LPS-induced NO production” value in experiment [5] is on record as “strong inhibition”. The “Weight, Dry (cotton pellet)” value in [9] is given as 70.66 ± 2.33 mg. Also, the “Weight, Wet (cotton pellet)” value in experiment [9] is recorded as 139.82 ± 2.42 mg.

With `O=S(=O)(NC[C@@H](O)[C@@H]1CCc2cc(F)ccc2O1)c1cccc(C(F)(F)F)c1` [Compound 8e, N-((R)-2-((S)-6-Fluorochroman-2-yl)-2-hydroxyethyl)-3-(trifluoromethyl)benzenesulfonamide], the MIC in experiment [1] is 26.3 ± 0.28 mg/L (≈ 62.6 µM); in experiment [6] it was 19.7 ± 0.36 mg/L (≈ 46.9 µM); in [8] it was 26.7 ± 0.88 mg/L (≈ 63.7 µM); in [10], 11.7 ± 0.35 mg/L (≈ 27.9 µM); in experiment [11], 16.6 ± 0.52 mg/L (≈ 39.7 µM); in experiment [12] it was 14.1 ± 0.55 mg/L (≈ 33.6 µM). In experiment [13], this compound returned an MIC of 20.4 ± 0.62 mg/L (≈ 48.7 µM). Also, the figures for the inhibition at 100 µM in [2] and in experiment [7] were 35.55 ± 0.22% and 48.4 ± 0.84%, respectively. Moreover, the figures for the inhibition at 200 µM in experiment [2] and in experiment [7] were 57.72 ± 0.36% and 71.55 ± 0.15%, respectively. The Paw volume is given as 0.68 ± 0.96 mL in experiment [3] (1 h after carrageenan), 0.74 ± 0.29 mL in experiment [3] (3 h after carrageenan) and 1.19 ± 0.65 mL in experiment [3] (6 h after carrageenan). Also, in experiment [4], the “anti-inflammatory activity against LPS induced cell death / inflammation (MTT)” value is given as “strong anti-inflammatory activity”. In addition, in [5], the “inhibition of LPS-induced NO production” value is on record as “strong inhibition”. In [9], the “Weight, Dry (cotton pellet)” value amounted to 76.45 ± 1.95 mg. Further, the “Weight, Wet (cotton pellet)” value in experiment [9] came out at 152.40 ± 1.57 mg.

These data come from PMC8694313 (RSC Advances, 2021).
